Consider eleven compounds from ChEMBL document CHEMBL1687852, “Steroids with aromatic A-rings from the Hainan soft coral Dendronephthya studeri Ridley” (J Nat Prod, 2011).

Type in all cases: functional, cell-based
One experiment concerns HL-60. The experiment can be described thus: Cytotoxicity against human HL60 at 20 ug/ml by MTT assay. The procedure, abridged: (§1)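 Growth of the tumour cell lines was tested with compound at concentrations up to 20 μg/mL. The lines were human lung adenocarcinoma A549, BEL-7402, human promyelocytic leukaemia HL-60 and murine lymphocytic leukaemia P388.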
Another experiment deals with A549. The experiment can be described thus: Cytotoxicity against human A549 at 20 ug/ml by SRB assay. The procedure, abridged:
as §1

The subject of experiment [1] is Bel-7402. The experiment in a line: Cytotoxicity against human Bel7402 at 20 ug/ml by MTT assay. The procedure, abridged:
as §1

The test system of the next experiment is P388. The experiment in a line: Cytotoxicity against mouse P388 at 20 ug/ml by MTT assay. A digest of the protocol: as §1
Experiment [2] relates to Bel-7402. The experiment can be described thus: Cytotoxicity against human Bel7402 by MTT assay.

Activity calls are given as the source filed them. The calls are words filed in the database; no cut-off is given here.

On to `CC(C)/C=C/[C@@H](C)[C@H]1CC[C@H]2[C@@H]3CCc4cc(O)ccc4[C@H]3CC[C@]12C`, for which the outcome in the experiment with HL-60, in the experiment with A549, in the experiment on Bel-7402 [1] and with P388 was inactive.
With `CC(C)/C=C/[C@@H](C)[C@H]1CC[C@H]2[C@@H]3CCC4=CC(=O)C=C[C@]4(C)[C@H]3CC[C@]12C`, the result in the experiment with HL-60, in the experiment on A549, with Bel-7402 [1] and in the experiment on P388 was inactive.
On to `CC(C)[C@@H](C)/C=C/[C@@H](C)[C@H]1CC[C@H]2[C@@H]3CCc4cc(O)ccc4[C@H]3CC[C@]12C`, for which the result in the experiment on HL-60, in the experiment with A549, with Bel-7402 [1] and in the experiment on P388 was inactive.
As for `COC(=O)[C@H](CCCC(C)C)[C@H]1CC[C@H]2[C@@H]3CC[C@H]4CC(=O)C=C[C@]4(C)[C@H]3CC[C@]12C`, the outcome in the experiment on Bel-7402 [2] was Active.
Regarding `CC(C)C/C=C/[C@@H](C)[C@H]1CC[C@H]2[C@@H]3CCC4=CC(=O)C=C[C@]4(C)[C@H]3CC[C@]12C`, the result in the experiment with HL-60, in the experiment on A549, in the experiment on Bel-7402 [1] and in the experiment with P388 was inactive.
As to `CC(C)C/C=C/[C@@H](C)[C@H]1CC[C@H]2[C@@H]3CCc4cc(O)ccc4[C@H]3CC[C@]12C`, the result in the experiment with HL-60, with A549, in the experiment on Bel-7402 [1] and in the experiment with P388 was inactive.
As to `CC(C)[C@H](C)/C=C/[C@@H](C)[C@H]1CC[C@H]2[C@@H]3CCc4cc(O)ccc4[C@H]3CC[C@]12C`, the result in the experiment on HL-60, in the experiment on A549, with Bel-7402 [1] and in the experiment on P388 was inactive.
With `C=C(CC[C@@H](C)[C@H]1CC[C@H]2[C@@H]3CCc4cc(O)ccc4[C@H]3CC[C@]12C)C(C)C`, the result with HL-60, in the experiment with A549, with Bel-7402 [1] and in the experiment with P388 was inactive.
Turning to `CC1CC1/C=C/[C@@H](C)[C@H]1CC[C@H]2[C@@H]3CCc4cc(O)ccc4[C@H]3CC[C@]12C` (stereo partly specified), the outcome in the experiment with HL-60, with A549, in the experiment on Bel-7402 [1] and with P388 was inactive.
With `CC(C)CCC[C@@H](C)[C@H]1CC[C@H]2[C@@H]3CCc4cc(O)ccc4[C@H]3CC[C@]12C`, the outcome in the experiment with HL-60, with A549, in the experiment with Bel-7402 [1] and with P388 was inactive.
With `C=C(CC[C@@H](C)[C@H]1CC[C@H]2[C@@H]3CCC4=CC(=O)C=C[C@]4(C)[C@H]3CC[C@]12C)C(C)C`, the result in the experiment with HL-60, in the experiment with A549, in the experiment on Bel-7402 [1] and in the experiment with P388 was inactive.
